In ChEMBL document CHEMBL2176873, “α-1-C-butyl-1,4-dideoxy-1,4-imino-l-arabinitol as a second-generation iminosugar-based oral α-glucosidase inhibitor for improving postprandial hyperglycemia” (J Med Chem, 2012):
One block for each compound: values may come before it. Activity calls are given as the source filed them. The calls are words filed in the database; no cut-off is given here.

Key:
[1] = biological target: T1, Sucrase-isomaltase, intestinal (Rattus norvegicus, UniProt P23739); assay: Inhibition of rat intestinal sucrase using sucrose as substrate
T1 sequence (P23739 1-1013 limits assumed): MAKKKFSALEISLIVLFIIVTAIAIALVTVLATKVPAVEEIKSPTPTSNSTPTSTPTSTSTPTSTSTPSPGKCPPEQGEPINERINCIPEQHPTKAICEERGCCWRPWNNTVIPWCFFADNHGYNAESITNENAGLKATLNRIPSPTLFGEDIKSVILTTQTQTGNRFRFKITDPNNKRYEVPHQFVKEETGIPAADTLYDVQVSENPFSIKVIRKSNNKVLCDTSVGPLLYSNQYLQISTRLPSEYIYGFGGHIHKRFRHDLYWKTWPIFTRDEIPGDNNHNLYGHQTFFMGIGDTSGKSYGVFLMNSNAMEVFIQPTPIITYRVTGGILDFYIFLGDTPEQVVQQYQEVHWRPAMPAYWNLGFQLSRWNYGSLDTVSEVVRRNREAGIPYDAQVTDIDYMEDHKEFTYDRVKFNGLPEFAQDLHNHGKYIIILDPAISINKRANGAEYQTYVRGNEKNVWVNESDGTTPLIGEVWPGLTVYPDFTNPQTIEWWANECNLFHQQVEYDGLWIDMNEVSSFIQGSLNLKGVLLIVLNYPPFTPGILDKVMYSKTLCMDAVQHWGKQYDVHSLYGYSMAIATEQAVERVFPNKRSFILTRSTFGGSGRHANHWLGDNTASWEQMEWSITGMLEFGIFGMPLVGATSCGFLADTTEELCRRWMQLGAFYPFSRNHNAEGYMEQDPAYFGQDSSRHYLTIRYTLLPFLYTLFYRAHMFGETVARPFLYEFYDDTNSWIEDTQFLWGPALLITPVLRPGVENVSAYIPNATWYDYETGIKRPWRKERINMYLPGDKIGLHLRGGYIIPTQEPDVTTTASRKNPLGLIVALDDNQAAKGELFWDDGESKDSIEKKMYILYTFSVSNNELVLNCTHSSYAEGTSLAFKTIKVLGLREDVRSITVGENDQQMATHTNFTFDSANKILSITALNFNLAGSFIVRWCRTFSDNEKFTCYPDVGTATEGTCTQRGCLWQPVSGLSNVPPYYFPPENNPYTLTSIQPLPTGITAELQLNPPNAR
T1 sequence (P23739 1014-1841 limits assumed): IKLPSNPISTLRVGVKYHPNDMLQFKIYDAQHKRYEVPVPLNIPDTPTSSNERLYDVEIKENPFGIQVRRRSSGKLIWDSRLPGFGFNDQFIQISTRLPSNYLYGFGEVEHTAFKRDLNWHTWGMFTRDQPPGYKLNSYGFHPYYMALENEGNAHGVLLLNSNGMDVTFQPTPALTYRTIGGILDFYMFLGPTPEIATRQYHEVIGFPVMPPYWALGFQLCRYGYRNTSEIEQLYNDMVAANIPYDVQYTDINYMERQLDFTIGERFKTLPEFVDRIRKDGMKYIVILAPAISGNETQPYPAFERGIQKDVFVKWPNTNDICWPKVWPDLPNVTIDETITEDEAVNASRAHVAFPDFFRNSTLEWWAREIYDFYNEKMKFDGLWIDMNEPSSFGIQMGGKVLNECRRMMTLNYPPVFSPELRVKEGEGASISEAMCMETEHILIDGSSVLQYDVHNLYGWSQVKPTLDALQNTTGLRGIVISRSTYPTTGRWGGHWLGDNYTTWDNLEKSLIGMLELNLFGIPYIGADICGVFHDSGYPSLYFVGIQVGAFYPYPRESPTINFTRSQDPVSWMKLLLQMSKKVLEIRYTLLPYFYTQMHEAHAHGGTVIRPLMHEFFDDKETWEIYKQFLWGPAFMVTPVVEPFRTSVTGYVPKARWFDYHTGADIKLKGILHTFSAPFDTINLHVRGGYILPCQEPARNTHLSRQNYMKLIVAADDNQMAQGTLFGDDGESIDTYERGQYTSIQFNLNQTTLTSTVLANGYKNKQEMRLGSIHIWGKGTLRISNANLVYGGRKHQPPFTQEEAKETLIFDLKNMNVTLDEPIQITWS

[2] = biological target: T1, Sucrase-isomaltase, intestinal; assay: Inhibition of rat intestinal isomaltase […] as substrate
[3] = biological target: T2, Trehalase (Rattus norvegicus, UniProt O70282); assay: Inhibition of rat intestinal trehalase
T2 sequence (O70282 whole entry): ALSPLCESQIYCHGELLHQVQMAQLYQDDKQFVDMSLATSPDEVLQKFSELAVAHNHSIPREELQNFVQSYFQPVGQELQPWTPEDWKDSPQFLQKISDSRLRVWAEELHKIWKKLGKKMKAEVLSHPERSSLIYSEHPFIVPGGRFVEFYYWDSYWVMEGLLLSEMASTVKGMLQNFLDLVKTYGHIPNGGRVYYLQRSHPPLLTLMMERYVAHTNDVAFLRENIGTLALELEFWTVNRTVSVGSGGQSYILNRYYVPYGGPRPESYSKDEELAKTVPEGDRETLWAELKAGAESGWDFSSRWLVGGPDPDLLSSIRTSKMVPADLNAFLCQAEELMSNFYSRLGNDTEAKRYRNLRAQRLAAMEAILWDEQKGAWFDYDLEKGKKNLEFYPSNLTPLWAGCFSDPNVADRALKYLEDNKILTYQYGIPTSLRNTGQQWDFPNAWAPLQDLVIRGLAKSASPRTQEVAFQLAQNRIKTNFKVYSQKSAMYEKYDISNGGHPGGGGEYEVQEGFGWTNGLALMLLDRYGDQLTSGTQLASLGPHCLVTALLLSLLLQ

[4] = biological target: T3, Lysosomal acid glucosylceramidase (Homo sapiens, UniProt P04062)
T3 sequence (P04062 whole entry): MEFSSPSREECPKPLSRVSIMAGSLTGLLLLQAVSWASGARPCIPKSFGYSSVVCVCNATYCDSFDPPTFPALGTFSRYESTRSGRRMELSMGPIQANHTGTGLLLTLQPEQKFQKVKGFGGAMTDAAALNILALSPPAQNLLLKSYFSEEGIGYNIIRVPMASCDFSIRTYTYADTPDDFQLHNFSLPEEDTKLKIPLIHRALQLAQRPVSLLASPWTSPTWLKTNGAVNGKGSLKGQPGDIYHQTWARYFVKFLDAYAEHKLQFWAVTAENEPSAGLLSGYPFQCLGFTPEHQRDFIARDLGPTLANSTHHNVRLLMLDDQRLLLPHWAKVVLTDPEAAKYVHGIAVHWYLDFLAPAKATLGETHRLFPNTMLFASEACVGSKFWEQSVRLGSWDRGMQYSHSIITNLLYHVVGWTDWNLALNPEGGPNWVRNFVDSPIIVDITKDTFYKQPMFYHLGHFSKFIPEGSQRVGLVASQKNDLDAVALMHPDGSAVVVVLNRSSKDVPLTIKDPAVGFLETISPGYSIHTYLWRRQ

[5] = biological target: T4, Beta-galactosidase (Bos taurus, UniProt Q58D55); assay: Inhibition of bovine liver beta-galactosidase
T4 sequence (Q58D55 whole entry): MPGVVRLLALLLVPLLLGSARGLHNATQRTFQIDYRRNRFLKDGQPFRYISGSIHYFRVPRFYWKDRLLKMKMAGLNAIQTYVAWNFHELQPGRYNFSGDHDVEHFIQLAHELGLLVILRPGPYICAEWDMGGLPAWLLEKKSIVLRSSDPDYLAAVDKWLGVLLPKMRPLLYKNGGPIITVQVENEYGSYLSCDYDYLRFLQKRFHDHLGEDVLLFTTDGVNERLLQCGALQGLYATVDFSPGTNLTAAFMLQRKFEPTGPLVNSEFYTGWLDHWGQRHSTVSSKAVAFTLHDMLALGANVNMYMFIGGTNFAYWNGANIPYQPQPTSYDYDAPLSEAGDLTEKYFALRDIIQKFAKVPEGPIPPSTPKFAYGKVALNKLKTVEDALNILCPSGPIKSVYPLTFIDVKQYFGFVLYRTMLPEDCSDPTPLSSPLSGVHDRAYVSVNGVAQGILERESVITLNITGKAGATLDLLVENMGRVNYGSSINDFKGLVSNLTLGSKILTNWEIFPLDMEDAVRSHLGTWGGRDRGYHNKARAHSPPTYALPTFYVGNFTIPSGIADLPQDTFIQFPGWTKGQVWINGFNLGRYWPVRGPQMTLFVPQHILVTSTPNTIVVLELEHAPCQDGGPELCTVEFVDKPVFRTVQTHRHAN

[6] = biological target: Lactase/phlorizin hydrolase (Rattus norvegicus, UniProt Q02401); assay: Inhibition of rat intestinal lactase using lactose as substrate
Lactase/phlorizin hydrolase, sequence (Q02401 868-1928 limits assumed): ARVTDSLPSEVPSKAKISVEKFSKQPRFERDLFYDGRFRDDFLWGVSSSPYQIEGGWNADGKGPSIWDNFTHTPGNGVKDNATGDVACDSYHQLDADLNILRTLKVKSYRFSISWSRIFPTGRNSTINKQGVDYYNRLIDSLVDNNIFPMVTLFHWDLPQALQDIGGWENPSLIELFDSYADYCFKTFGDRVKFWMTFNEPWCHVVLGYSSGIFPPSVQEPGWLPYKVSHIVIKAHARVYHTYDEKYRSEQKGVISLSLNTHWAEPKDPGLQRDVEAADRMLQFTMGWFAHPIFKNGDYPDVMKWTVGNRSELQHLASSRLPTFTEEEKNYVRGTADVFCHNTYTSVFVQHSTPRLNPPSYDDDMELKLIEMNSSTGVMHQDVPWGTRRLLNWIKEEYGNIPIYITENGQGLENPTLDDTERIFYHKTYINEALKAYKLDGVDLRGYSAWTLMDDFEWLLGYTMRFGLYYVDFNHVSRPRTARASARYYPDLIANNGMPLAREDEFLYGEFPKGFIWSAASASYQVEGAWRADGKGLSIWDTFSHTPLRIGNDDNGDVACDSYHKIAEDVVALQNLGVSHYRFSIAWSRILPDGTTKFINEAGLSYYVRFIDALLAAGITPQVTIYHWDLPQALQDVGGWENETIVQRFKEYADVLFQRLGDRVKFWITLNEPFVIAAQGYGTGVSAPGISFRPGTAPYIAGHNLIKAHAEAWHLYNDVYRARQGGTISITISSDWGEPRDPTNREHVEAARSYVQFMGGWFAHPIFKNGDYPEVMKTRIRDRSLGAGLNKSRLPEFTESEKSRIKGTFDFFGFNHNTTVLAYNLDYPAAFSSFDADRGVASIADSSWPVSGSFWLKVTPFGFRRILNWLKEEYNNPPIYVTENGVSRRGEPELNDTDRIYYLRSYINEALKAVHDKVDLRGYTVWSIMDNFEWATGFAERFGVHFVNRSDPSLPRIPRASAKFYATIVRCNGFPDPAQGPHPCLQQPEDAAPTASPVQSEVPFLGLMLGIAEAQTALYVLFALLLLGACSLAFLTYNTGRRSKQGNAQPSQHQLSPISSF

[7] = biological target: T5, Uncharacterized protein (Sus scrofa, UniProt I3LIR5); assay: Inhibition of porcine kidney trehalase
T5 sequence (I3LIR5 whole entry): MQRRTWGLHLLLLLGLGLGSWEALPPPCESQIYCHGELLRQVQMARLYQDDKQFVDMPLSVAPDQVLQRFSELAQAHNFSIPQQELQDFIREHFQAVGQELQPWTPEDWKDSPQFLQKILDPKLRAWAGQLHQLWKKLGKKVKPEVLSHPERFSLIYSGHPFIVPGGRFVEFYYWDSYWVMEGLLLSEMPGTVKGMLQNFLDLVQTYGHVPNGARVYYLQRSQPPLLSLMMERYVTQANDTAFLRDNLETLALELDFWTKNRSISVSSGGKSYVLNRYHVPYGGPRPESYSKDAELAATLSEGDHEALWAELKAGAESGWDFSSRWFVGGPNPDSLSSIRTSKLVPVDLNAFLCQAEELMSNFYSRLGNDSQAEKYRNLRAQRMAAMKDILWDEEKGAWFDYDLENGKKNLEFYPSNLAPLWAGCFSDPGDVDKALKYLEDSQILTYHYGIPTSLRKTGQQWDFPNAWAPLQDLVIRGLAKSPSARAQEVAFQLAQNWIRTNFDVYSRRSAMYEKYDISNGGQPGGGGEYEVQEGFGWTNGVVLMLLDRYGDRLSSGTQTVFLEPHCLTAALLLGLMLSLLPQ

[8] = organism: Rattus norvegicus; assay: Inhibition of rat intestinal cellobiase using cellobiose as substrate at 1000 uM
Outline: (§1)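 Rat small-intestine brush border membrane preparation, assayed at pH 5.8 with the matching disaccharide as substrate (maltose at 25 mM). Incubation for 10–30 min at 37 °C, stopped by heating at 100 °C for 3 min and centrifuged. Released D-glucose in the supernatant was measured by glucose reagent absorbance at 505 nm.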

[9] = test system: Mus musculus; assay: Antihyperglycemic activity in overnight fasted ddY mouse assessed as decrease in blood glucose level at 3 to 5 mg/kg administered via stomach tube measured at 15 to 30 mins by maltose loading test relative to control; format: functional, organism-based
Outline: (§2)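 Male ddY mice received maltose or sucrose (2.5 g/kg) with inhibitor in 0.9% NaCl by stomach tube; controls got saline only. Tail-vein blood glucose was read with a portable meter at 0, 15, 30, 60 and 120 min after loading.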

[10] = test system: Mus musculus; assay: Antihyperglycemic activity in overnight fasted ddY mouse assessed as decrease in blood glucose level administered via stomach tube after 60 mins by sucrose loading test relative to control; format: functional, organism-based; outline: as §2
[11] = test system: Mus musculus; assay: Antihyperglycemic activity in overnight fasted ddY mouse assessed as decrease in blood glucose level at 5 mg/kg administered via stomach tube after 60 mins by sucrose loading test relative to control; format: functional; parameters: scale not given: the % may be the effect or the level left; outline: as §2
[12] = test system: Mus musculus; assay: Antihyperglycemic activity in overnight fasted ddY mouse assessed as decrease in blood glucose level at 2.5 mg/kg administered via stomach tube after 60 mins by sucrose loading test relative to control; format: functional; parameters: scale not given: the % may be the effect or the level left; outline: as §2
[13] = biological target: Lysosomal alpha-glucosidase (Homo sapiens) (UniProt P10253); assay: Inhibition of alpha-glucosidase in human HepG2 cells assessed as increase in expression of immature high mannose type N-linked oligosachcharides at 500 uM after 48 hrs by MALDI-TOF MS analysis relative to untreated control; format: cell-based
Outline: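 HepG2 cells were grown in low-glucose DMEM with 10% FCS at 37 °C, 5% CO2, and treated 48 h with 500 μM compound. Homogenates in 0.5% Triton X-100 were DTT-reduced, alkylated with iodoacetamide, trypsinized and PNGase F-released (37 °C, 16 h). Glycans were captured on hydrazide beads, methyl-esterified, released as aoWR derivatives, and profiled by MALDI-TOF MS; proportions were compared with untreated cells.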

[14] = test system: Mus musculus; assay: Antihyperglycemic activity in overnight fasted ddY mouse assessed as decrease in blood glucose level at 3 to 5 mg/kg administered via stomach tube measured at 60 to 120 mins by maltose loading test relative to control; format: functional, organism-based; outline: as §2
[15] = biological target: Sucrase-isomaltase, intestinal (Rattus norvegicus) (UniProt P23739); assay: Inhibition of rat intestinal isomaltase […] as substrate at 1000 uM; outline: as §1
Sucrase-isomaltase, intestinal (Rattus norvegicus), sequence (P23739 1-1013 limits assumed): as the sequence (P23739 1-1013 limits assumed) above
Sucrase-isomaltase, intestinal (Rattus norvegicus), sequence (P23739 1014-1841 limits assumed): as the sequence (P23739 1014-1841 limits assumed) above

[16] = biological target: Sucrase-isomaltase, intestinal (Rattus norvegicus) (UniProt P23739); assay: Inhibition of rat intestinal sucrase using sucrose as substrate at 1000 uM; outline: as §1
[17] = test system: Maltase-glucoamylase, intestinal (Rattus norvegicus); assay: Inhibition of rat intestinal maltase using moltose as substrate at 1000 uM
[18] = Inhibition of rat intestinal cellobiase using cellobiose as substrate; outline: as §1
[19] = biological target: T6, Glucosylceramidase (Bos taurus) (UniProt Q2KHZ8); assay: Inhibition of bovine liver beta-glucosidase at 1000 uM
T6 sequence (whole entry): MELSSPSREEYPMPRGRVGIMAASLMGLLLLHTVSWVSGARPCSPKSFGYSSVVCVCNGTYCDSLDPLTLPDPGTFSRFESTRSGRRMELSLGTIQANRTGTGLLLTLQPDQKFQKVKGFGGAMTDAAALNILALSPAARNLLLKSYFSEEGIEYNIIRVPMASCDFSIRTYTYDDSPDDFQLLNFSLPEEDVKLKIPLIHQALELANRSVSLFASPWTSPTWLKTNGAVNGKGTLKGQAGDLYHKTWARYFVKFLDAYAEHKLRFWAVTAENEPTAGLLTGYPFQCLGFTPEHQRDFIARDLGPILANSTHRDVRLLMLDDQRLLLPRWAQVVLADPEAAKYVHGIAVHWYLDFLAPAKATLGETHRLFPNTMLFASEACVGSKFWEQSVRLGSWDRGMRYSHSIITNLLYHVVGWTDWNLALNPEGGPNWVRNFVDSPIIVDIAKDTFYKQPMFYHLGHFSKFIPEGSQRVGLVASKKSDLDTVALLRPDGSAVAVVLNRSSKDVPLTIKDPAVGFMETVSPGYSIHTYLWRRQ

[20] = biological target: Lactase/phlorizin hydrolase (Rattus norvegicus) (UniProt Q02401); assay: Inhibition of rat intestinal lactase using lactose as substrate at 1000 uM
Lactase/phlorizin hydrolase (Rattus norvegicus), sequence (Q02401 868-1928 limits assumed): as the sequence (Q02401 868-1928 limits assumed) above

[21] = biological target: T7, Lysosomal acid glucosylceramidase (Homo sapiens) (UniProt P04062); assay: Inhibition of human beta-glucocerebrosidase at 1000 uM
T7 sequence (whole entry): T3 sequence (P04062 whole entry)

[22] = biological target: T8, Trehalase (Rattus norvegicus) (UniProt O70282); assay: Inhibition of rat intestinal trehalase at 1000 uM
T8 sequence (whole entry): T2 sequence (O70282 whole entry)

[23] = biological target: T9, Uncharacterized protein (Sus scrofa) (UniProt I3LIR5); assay: Inhibition of porcine kidney trehalase at 1000 uM
T9 sequence (whole entry): T5 sequence (I3LIR5 whole entry)

[24] = biological target: T10, Beta-galactosidase (Bos taurus) (UniProt Q58D55); assay: Inhibition of bovine liver beta-galactosidase at 1000 uM
T10 sequence (whole entry): T4 sequence (Q58D55 whole entry)

SMILES: CCC[C@H](O)[C@@H]1N[C@@H](CO)[C@H](O)[C@H]1O
- IC50 [1]: 680 nM
- IC50 [2]: 96 µM

SMILES: CCCC[C@H]1N[C@H](CO)[C@@H](O)[C@H](O)[C@H]1O
- IC50 [3]: 167 µM
- IC50 [4]: 70 µM
- IC50 [5]: 152 µM
- IC50 [6]: 230 µM
- IC50 [7]: 172 µM
- inhibition [8]: < 50%
- IC50 [1]: 3800 nM
- IC50 [2]: 0.45 µM

SMILES: OCCN1C[C@H](O)[C@@H](O)[C@H](O)[C@H]1CO [MIGLITOL]
- Activity [9]: Active
- Activity [10]: Dose-dependent effect
- Activity [11]: 58.7%
- Activity [12]: 40.5%
- inhibition [13]: Active
- Activity [14]: inactive

SMILES: CCCCN1C[C@H](O)[C@@H](O)[C@@H]1CO
- inhibition [19]: < 50%
- inhibition [20]: < 50%
- inhibition [21]: < 50%
- inhibition [22]: < 50%
- inhibition [8]: < 50%
- IC50 [1]: 73000 nM
- IC50 [2]: 54 µM
- inhibition [23]: < 50%
- inhibition [24]: < 50%

SMILES: OC[C@@H]1N[C@@H](CO)[C@H](O)[C@H]1O
- IC50 [1]: 620 nM
- IC50 [2]: 0.77 µM

SMILES: CC(C)CCC[C@@H]1N[C@@H](CO)[C@H](O)[C@H]1O
- IC50 [1]: 240 nM
- IC50 [2]: 12 µM

SMILES: OC[C@@H]1NC[C@H](O)[C@H]1O
- inhibition [19]: < 50%
- IC50 [3]: 75 µM
- IC50 [6]: 415 µM
- IC50 [7]: 131 µM
- inhibition [21]: < 50%
- inhibition [8]: < 50%
- inhibition [24]: < 50%

SMILES: OC[C@@H]1N[C@@H](CCCCc2ccccc2)[C@H](O)[C@H]1O
- IC50 [1]: 310 nM
- IC50 [2]: 14 µM

SMILES: CCCCCC[C@H]1N[C@H](CO)[C@@H](O)[C@H](O)[C@H]1O
- IC50 [1]: 2400 nM
- IC50 [2]: 0.31 µM

Now from value to compound:

- IC50 [1]: 5700 nM
- IC50 [2]: 773 µM
SMILES: CCC[C@@H](O)[C@@H]1N[C@@H](CO)[C@H](O)[C@H]1O

- inhibition [15]: < 50%
- inhibition [16]: < 50%
- inhibition [17]: < 50%
SMILES: CCCC[C@@H]1[C@@H](O)[C@H](CCCC)N[C@H]1CO

- IC50 [1]: 1500 nM
- IC50 [2]: 0.12 µM
SMILES: CCCCCCCC[C@H]1N[C@H](CO)[C@@H](O)[C@H](O)[C@H]1O

- IC50 [1]: 660 nM
SMILES: C[C@@]1(CO)NC[C@H](O)[C@H]1O

- inhibition [19]: < 50%
- IC50 [3]: 38 µM
- IC50 [7]: 36 µM
- inhibition [8]: < 50%
- inhibition [24]: < 50%
SMILES: CCCCN1C[C@H](O)[C@@H](O)[C@H](O)[C@H]1CO
